# Measurements gathered from unrelated publications.
# Each line is one published result; the experiments were not run side by side.
# Target: STE20-like serine/threonine-protein kinase (SLK, Homo sapiens, UniProt Q9H2G2)
SMILES,read-out,technique,tested at,remaining binding
Cc1nc(N2CC[C@@H](O)C2)ncc1-c1cc(C(F)(F)F)cc2[nH]ncc12,binding,competition with immobilised ligand,1 µM,98%
N[C@H]1CCN(c2nccc(-c3cnn4ncccc34)n2)C1,binding,,1 µM,86%
C[C@@H](c1ccc(-n2cnc3c(N)ncnc32)cc1)N1CCc2nn(C)c(Cc3ccccc3)c2C1=O,binding,competition with immobilised ligand,0.1 µM,100%
Cc1cnn2ncc(-c3ccnc(N(C)C)n3)c2c1,binding,,1 µM,100%
CN([C@@H]1CCc2c(CC(=O)O)c3cc(S(C)(=O)=O)ccc3n2C1)S(=O)(=O)c1ccc(F)cc1,cell-free assay,competition with immobilised ligand,1 µM,100%
CNC(=O)[C@@H]1CC[C@@H](n2c(-c3ccc4cnccc4c3)nc3ccc(C(=O)NCc4cccc(C(N)=O)c4)cc32)C1,binding,competition with immobilised ligand,1 µM,95%
Nc1ncc2c(n1)-c1c([nH]c3ccc(C#CC4CC4)cc13)CCCC2,binding,competition with immobilised ligand,1 µM,100%
O=C(c1ccc(Nc2nccc(-c3cc4ccccc4s3)n2)cc1)N1CCC(N2CCCC2)CC1,binding,competition with immobilised ligand,1 µM,13%
NS(=O)(=O)c1cc(NC(=O)Cc2ccccc2)ccc1Oc1cccc(Cl)c1,cell-free assay,competition with immobilised ligand,1 µM,66%
Cc1cnc(Nc2ccc(C(=O)N3CCC(N4CCCC4)CC3)cc2)nc1-c1cc2ccccc2s1,binding,competition with immobilised ligand,1 µM,0.4%
C[C@@H]1CCN(c2nccc(-c3cnn4ncccc34)n2)C1,binding,,1 µM,87%
c1ccc(N2CCN(Cc3nc4ccccc4[nH]3)CC2)nc1,binding,competition with immobilised ligand,1 µM,93%
COc1ccnn2ncc(-c3ccnc(N(C)C)n3)c12,binding,,1 µM,86%
Cc1nc(Cc2cccc(C(F)(F)F)c2)sc1-c1ccc(C(N)=O)nc1,cell-free assay,competition with immobilised ligand,1 µM,100%
C=CC(=O)N1CCC(C(=O)NCC(=O)N2CCN(c3nc(-c4cnc(N)nc4C(F)F)nc(N4CCOCC4)n3)CC2)CC1,binding,competition with immobilised ligand,1 µM,80%
C[C@@]1(Cc2ccc(C#N)cc2)C(=O)N(c2cc(Cl)cc(Cl)c2)c2ncc(C(=O)NC3(c4nc(C5CCC5)no4)CC3)n21,cell-free assay,competition with immobilised ligand,1 µM,100%
O=C(NCC1CCOCC1)c1n[nH]cc1NC(=O)c1c(F)cccc1F,binding,competition with immobilised ligand,1 µM,99%
CN(C)c1nccc(-c2cnn3ncccc23)n1,binding,,1 µM,100%
COc1cnc(Nc2cccc(S(N)(=O)=O)c2)nc1N1CCN(c2ccccc2)C(=O)C1,binding,competition with immobilised ligand,1 µM,100%
c1cnn2ncc(-c3ccnc(N4CCC45COC5)n3)c2c1,binding,,1 µM,100%
O=C(NCCCN1CCOCC1)c1ccc(Nc2nccc(-c3cc4ccccc4s3)n2)cc1,binding,competition with immobilised ligand,1 µM,38%
